Measured values reported in ChEMBL document CHEMBL1135537, “Design, synthesis, and biological evaluation of indolequinone phosphoramidate prodrugs targeted to DT-diaphorase” (2002).

Assays:
A498 = test: Growth inhibitory activity against A498-2LM human solid tumor cell line using MTT assay; type: functional
Method in brief: (§1)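 MTT assay. Cells were seeded at (1-2) × 10^4 per well and left to attach for 24 h. Compound was taken up in DMSO and serially diluted in medium, keeping final DMSO at 1% or less, then exposed for 72 h. MTT was added for 4–5 h, formazan was dissolved in DMSO, and absorbance was read at 570 nm. GI50 was taken from percent-of-control versus concentration plots; each compound was assayed twice and the results averaged.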

BE = test: Inhibitory concentration that reduces clonogenic survival by 2 log units (99%) 2-hour after drug treatment in BE human colon carcinoma cell line.; type: functional
Method in brief: (§2)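 Clonogenic assay. Exponentially growing cells at 1–1.2 × 10^5 cells/mL in serum-free MEM with 0.02 M HEPES were exposed for 2 h at 37 °C, 5% CO2, to five final concentrations. Ethanol was the vehicle at 1% final, with an ethanol-only control. Cells were then rinsed, plated at 2–3 densities in five replicates and grown 10 days. Crystal-violet-stained colonies of ≥50 cells were counted, and LC99 was read from log surviving fraction versus concentration. Runs were done at least twice and averaged.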

HT-29 [1] = test: Inhibitory concentration that reduces clonogenic survival by 2 log units (99%) 2-hour after drug treatment in HT-29 human colon carcinoma cell line.; type: functional; method in brief: as §2
HT-29 [2] = test: Growth inhibitory activity against HT-29 human solid tumor cell line using MTT assay; type: functional; method in brief: as §1
MDA-MB-231 = test: Growth inhibitory activity against human MDA-231 cell line using MTT assay.; type: functional; method in brief: as §1
MIA PaCa-2 = test: Growth inhibitory activity against PaCa-2 human solid tumor cell line using MTT assay; type: functional; method in brief: as §1
UMUC3 = test: Growth inhibitory activity against UMUC3 human solid tumor cell line using MTT assay; type: functional; method in brief: as §1
[3] = Selectivity ratio of LC99 of BE to LC99 of HT-29; type: functional
Method in brief: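 Ratio of the BE LC99 to the HT-29 LC99, both from a 2 h clonogenic exposure in serum-free MEM/HEPES with 1% ethanol vehicle. Colonies of ≥50 cells were counted after 10 days, and LC99 was taken from log surviving fraction versus concentration plots.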

A549 = test: Growth inhibitory activity against A549 human solid tumor cell line using MTT assay; type: functional; method in brief: as §1
PC-3 = test: Growth inhibitory activity against human PC-3 cell line using MTT assay.; type: functional; method in brief: as §1
[4] = biological target: NAD(P)H dehydrogenase [quinone] 1 (Homo sapiens) (UniProt P15559); test: Kinetic parameter Kcat was reported against DT-diaphorase
Method in brief: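 Recombinant purified human DTD in Tris buffer (0.05 M, pH 7.6) with dithiothreitol (0.01 mM), NADH (1 mM), cytochrome c (55 μM) and varied indolequinone in DMSO. Run at 25 °C, started with enzyme, in triplicate. Cytochrome c reduction was followed at 550 nm, with no-enzyme background rates. kcat came from Hanes plots of initial linear rates (ε 1.85 × 10^4 M-1 cm-1). Values average ≥2 experiments.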

NAD(P)H dehydrogenase [quinone] 1 (Homo sapiens), sequence (P15559 whole entry): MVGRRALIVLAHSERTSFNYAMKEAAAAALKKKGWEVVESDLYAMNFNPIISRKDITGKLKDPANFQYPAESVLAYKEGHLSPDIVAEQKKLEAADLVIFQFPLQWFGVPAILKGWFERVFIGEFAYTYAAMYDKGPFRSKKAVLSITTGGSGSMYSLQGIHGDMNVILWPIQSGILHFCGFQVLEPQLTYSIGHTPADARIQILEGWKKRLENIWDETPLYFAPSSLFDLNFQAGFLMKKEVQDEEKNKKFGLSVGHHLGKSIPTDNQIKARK

Structure (SMILES)	GI50 (A498)	LC99 (BE)	LC99 (HT-29 [1])	GI50 (HT-29 [2])	GI50 (MDA-MB-231)	GI50 (MIA PaCa-2)	GI50 (UMUC3)	Selectivity [3]	GI50 (A549)	GI50 (PC-3)	k cat [4]
COC1=CC(=O)c2c(c(COP(=O)(N(C)CCBr)N(C)CCBr)cn2C)C1=O	340 nM	0.14 µM	0.07 µM	65 nM	40 nM	25 nM	2 nM	2	23 nM	66 nM	–
COC1=CC(=O)c2c(c(CO)cn2C)C1=O	–	–	–	–	–	–	–	–	–	–	136 s⁻¹
COC1=CC(=O)c2c(cc(COP(=O)(N(C)CCBr)N(C)CCBr)n2C)C1=O	2300 nM	2 µM	0.35 µM	200 nM	840 nM	8 nM	17 nM	6	1700 nM	940 nM	1.28 s⁻¹
COC1=CC(=O)c2c(c(COC(C)=O)cn2C)C1=O	37 nM	5.3 µM	0.54 µM	3 nM	250 nM	4 nM	7 nM	10	440 nM	5 nM	4 s⁻¹
COC1=CC(=O)c2c(c(COP(N)(=O)N(CCBr)CCBr)cn2C)C1=O (stereo unspecified)	1000 nM	0.47 µM	0.24 µM	240 nM	190 nM	220 nM	10 nM	2	400 nM	650 nM	–
COC1=CC(=O)c2c(cc(COP(N)(=O)N(CCCl)CCCl)n2C)C1=O (stereo unspecified)	980 nM	7.6 µM	0.11 µM	210 nM	870 nM	31 nM	10 nM	69	22 nM	260 nM	2.6 s⁻¹
COC1=CC(=O)c2c(cc(COP(N)(=O)N3CCOCC3)n2C)C1=O (stereo unspecified)	12000 nM	>100 µM	>100 µM	15000 nM	13000 nM	10000 nM	10000 nM	–	45000 nM	14000 nM	4.9 s⁻¹
COC1=CC(=O)c2c(cc(COC(C)=O)n2C)C1=O	34000 nM	>100 µM	>100 µM	34000 nM	> 38000 nM	35000 nM	9600 nM	–	26000 nM	> 38000 nM	30 s⁻¹
COC1=CC(=O)c2c(cc(CO)n2C)C1=O	–	–	–	–	–	–	–	–	–	–	77 s⁻¹
COC1=CC(=O)c2c(cc(COP(N)(=O)N(CCBr)CCBr)n2C)C1=O (stereo unspecified)	200 nM	4.2 µM	0.077 µM	61 nM	1600 nM	15 nM	2 nM	65	3 nM	490 nM	1.6 s⁻¹
CC1=CC(=O)c2ccccc2C1=O	–	–	–	–	–	–	–	–	–	–	960 s⁻¹
COC1=CC(=O)c2c(c(COP(N)(=O)N3CCOCC3)cn2C)C1=O (stereo unspecified)	1200 nM	>100 µM	>100 µM	7700 nM	9300 nM	9800 nM	8200 nM	–	12000 nM	15000 nM	–
